Results on 23 molecules are retold here after ChEMBL document CHEMBL1155843, “Selective alkylation of beta(II)-tubulin and thioredoxin-1 by structurally related subsets of aryl chloroethylureas leading to either anti-microtubules or redox modulating agents” (2008).

The test system of experiment [1] is MCF7. The experiment can be described thus: Cell cycle arrest in human MCF7 cells assessed as accumulation at G0/G1 phase at 2 times GI50 after 24 hrs by flow cytometry. The class given is functional. The procedure, abridged: (§1)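 Cells were trypsinized, PBS-washed, fixed in ice-cold ethanol, and stained with propidium iodide plus RNase for 30 min at room temperature. G0/G1, S and G2/M fractions were measured by flow cytometry.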
(In general: A flow cytometer gives signals particle by particle.)

In experiment [2] the test system is MCF7. The experiment can be described thus: Cell cycle arrest in human MCF7 cells assessed as accumulation at S phase at 2 times GI50 after 24 hrs by flow cytometry. The class given is functional. The procedure, abridged:
as §1

For experiment [3], the system named is MCF7. The experiment can be described thus: Cell cycle arrest in human MCF7 cells assessed as accumulation at G2/M phase at 2 times GI50 after 24 hrs by flow cytometry. Format: functional. The procedure, abridged: as §1
Experiment [4] relates to M21. In words: Induction of beta2-tubulin alkylation in human M21 cells at 2 times GI50 by Western blot analysis. The class given is cell-based. The procedure, abridged:
(§2)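 Floating and adherent cells were pooled and lysed in boiled Laemmli buffer; protein was measured by Lowry. 20 µg per lane ran on 10% SDS-PAGE and was blotted with anti-βII-tubulin (1:500), HRP anti-mouse (1:2500) and ECL. Alkylation was scored as a faster-migrating βII-tubulin band.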
Background: A western blot detects proteins with antibodies after separation by electrophoresis.

Experiment [5] deals with M21. In words: Stimulation of nuclear translocation of thioredoxin-1 from cytosol in human M21 cells at 25 µM after 16 hrs by immunocytofluorescence.
Experiment [6] relates to M21. The experiment can be described thus: Induction of beta2-tubulin alkylation in human M21 cells at 2 times GI50 after 48 hrs by Western blot analysis. Format: cell-based. The procedure, abridged: as §2
The test system of experiment [7] is M21. The experiment can be described thus: Inhibition of nuclear translocation of thioredoxin-1 from cytosol in human M21 cells at 2 times GI50 after 16 hrs by immunocytofluorescence. The class given is functional, cell-based. The procedure, abridged:
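Cells were fixed in 3.7% formaldehyde (20 min), permeabilized with 0.1% saponin and blocked with 3% BSA. Staining used anti-Trx-1 monoclonal (1:200, 2 h, 37 °C) and Alexa-488 anti-mouse IgG (1:1000, 1 h). Trx-1 cytosol/nucleus localization was read by confocal immunofluorescence.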

The test system of experiment [8] is MCF7. The experiment can be described thus: Antiproliferative activity against human MCF7 cells after 48 hrs by sulforhodamine B method. The settings on record: for GI50: MCF7, 48 h. The class given is functional. The procedure, abridged:
(§3)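 Seeding per well: 5 × 10³ HT-29 cells, or 3.5 × 10³ M21 or MCF-7 cells. Drugs were dissolved fresh in DMSO and serially diluted in medium (final range 100 to 0.3), with DMSO held at 0.12%. Cells were exposed for 48 h, fixed with cold TCA (10% final, 1 h, 4 °C) and stained with 0.1% SRB for 15 min. Dye was solubilized in 10 mM Tris and read at A585. Day-0 OD was subtracted, inhibition was calculated against DMSO cells, and n ≥ 3.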
(In SRB staining, fixed cells bind dye roughly in proportion to their protein.)

In experiment [9] the test system is M21. The experiment can be described thus: Antiproliferative activity against human M21 cells after 48 hrs by sulforhodamine B method. Format: functional. The following applies: for GI50: M21, 48 h. The procedure, abridged:
as §3

The test system of experiment [10] is HT-29. The experiment can be described thus: Antiproliferative activity against human HT29 cells after 48 hrs by sulforhodamine B method. The settings on record: for GI50: HT-29, 48 h. Format: functional. The procedure, abridged: as §3
The subject of experiment [11] is M21. In words: Induction of beta2-tubulin alkylation in human M21 cells at 2 times GI50 after 24 hrs by Western blot analysis. The class given is cell-based. The procedure, abridged:
as §2

Experiment [12] has as its system M21. The experiment can be described thus: Induction of beta2-tubulin alkylation in human M21 cells at 50 nM by Western blot analysis. Format: cell-based. The procedure, abridged: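 Same M21 Western blot workflow (pooled cells, Laemmli lysis, 20 µg on 10% SDS-PAGE, anti-βII-tubulin 1:500, ECL), except that vinblastine, colchicine and paclitaxel were applied at 50 nM for 16, 24 and 48 h at 37 °C. The alkylated form appeared as a lower-apparent-MW band.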

The test system of experiment [13] is M21. The experiment can be described thus: Inhibition of nuclear translocation of thioredoxin-1 from cytosol in human M21 cells at 50 nM after 16 hrs by immunocytofluorescence. The class given is functional, cell-based. The procedure, abridged:
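Reference agents colchicine or vinblastine were applied at 50 nM to M21 cells on fibronectin-coated coverslips. Cells were fixed in formaldehyde, permeabilized with saponin, and stained with anti-Trx-1 (1:200, 2 h, 37 °C) and Alexa-488 secondary. Nuclear versus cytosolic Trx-1 was assessed by confocal microscopy.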

Calls of active or inactive are those of the source. The calls are words filed in the database; no cut-off is given here.

As to `CCC(C)SSc1ncc[nH]1` (centres undefined) [PX-12], the Activity turned out to be 29% in [1], 13% in [2] and 58% in experiment [3]. Further, in [4], the result was inactive. In addition, the outcome in experiment [5] was Active.

As for `O=C(NCCCl)Nc1cccc(Oc2ccccc2)c1`, the results for the Activity in experiment [1], in experiment [2] and in experiment [3] were 44%, 26% and 30%, respectively. Also, in experiment [6], the result was Active. Moreover, in [7], the result was inactive.

As a reminder, the GI50 is the concentration that inhibits growth by half. In the case of `CC1(C)CCC(C)(C)c2cc(NC(=O)NCCCl)ccc21`, the GI50 in [8] was determined as 4.2 µM; in experiment [9], 2.6 µM; in [10], 1.3 µM. The Activity in experiment [1] was 6%; in experiment [2], 20%; in experiment [3], 74%. The outcome in [11] and in experiment [6] was Active. Further, the result in experiment [7] was inactive.

In the case of `COc1cc2c(c(OC)c1OC)-c1ccc(OC)c(=O)cc1[C@@H](NC(C)=O)CC2`, the result in experiment [4], in [12] and in [13] was inactive.

For the molecule `O=C(NCCCl)Nc1ccc(I)cc1`, the outcome in [6] was Active.

As for `O=C(NCCCl)Nc1cccc(OC2CCCCCCC2)c1`, the concentration for 50% growth inhibition (GI50) in experiment [8] was determined as 23 µM; in experiment [9], 30 µM; in experiment [10], 20 µM. The Activity in experiment [1] is on record as 61%; in experiment [2], 29%; in [3], 10%. In experiment [4], the outcome was inactive. In experiment [7], the result was Active.

`O=C(NCCCl)Nc1cccc(C2CCCCC2)c1`: the GI50 in [8] was 20 µM; in experiment [9], 18 µM; in experiment [10], 11.7 µM. The Activity was 52% in experiment [1], 32% in experiment [2] and 16% in [3]. The outcome in experiment [4] was inactive. Moreover, the outcome in [7] was Active.

Turning to `CC1CCC(Oc2cccc(NC(=O)NCCCl)c2)CC1` (centres undefined), the GI50 came out at 33 µM in experiment [8], 32 µM in experiment [9] and 19 µM in [10]. Also, the Activity in [1] came out at 65%; in experiment [2], 20%; in experiment [3] it was 15%. Besides, in experiment [4], the result was inactive. For the same molecule, the outcome in [7] was Active.

In the case of `O=C(NCCCl)Nc1ccccc1`, the outcome in [8], in experiment [9], in experiment [10], in [4] and in [7] was inactive. Besides, the figures for the Activity in [1], in experiment [2] and in experiment [3] were 59%, 22% and 19%, respectively.

As to `CC[C@]1(O)C[C@@H]2CN(CCc3c([nH]c4ccccc34)[C@@](C(=O)OC)(c3cc4c(cc3OC)N(C)[C@H]3[C@@](O)(C(=O)OC)[C@H](OC(C)=O)[C@]5(CC)C=CCN6CC[C@]43[C@@H]65)C2)C1`, the outcome in experiment [4], in experiment [12] and in [13] was inactive.

For the molecule `CCCC1(c2ccc(NC(=O)NCCCl)cc2)CCCCC1`, the values for the concentration for 50% growth inhibition (GI50) in experiment [8], in experiment [9] and in experiment [10] were 23 µM, 36 µM and 18 µM, respectively. The Activity in experiment [1] is on record as 73%; in experiment [2], 14%; in experiment [3], 13%. Moreover, the outcome in experiment [4] was inactive. Also, the outcome in [7] was Active.

Turning to `CCC1(c2ccc(NC(=O)NCCCl)cc2)CCCCC1`, the 50% growth inhibitory concentration (GI50) in experiment [8] is 17 µM; in experiment [9], 19 µM; in experiment [10], 9.1 µM. Also, the values for the Activity in [1], in [2] and in experiment [3] were 66%, 17% and 17%, respectively. For the same molecule, in experiment [4], the outcome was inactive. Moreover, the result in experiment [7] was Active.

Consider `O=C(NCCCl)Nc1ccc2c(c1)CCCC2`, for which the GI50 was determined as 7.3 µM in [8], 3.7 µM in experiment [9] and 2 µM in [10]. The Activity in [1] came to 10%; in [2] it was 49%; in [3], 41%. Further, the outcome in [6] and in experiment [7] was Active.

Take `O=C(NCCCl)Nc1ccc2c(c1)CCCCC2`: the GI50 in experiment [8] is 12 µM; in experiment [9], 7.2 µM; in experiment [10] it was 3.2 µM. The Activity in experiment [1] was determined as 33%; in [2] it was 24%; in experiment [3], 43%. In addition, the result in experiment [4] and in [7] was inactive.

Take `O=C(NCCCl)Nc1ccc2ccccc2c1`: the values for the Activity in experiment [1], in experiment [2] and in experiment [3] were 17%, 38% and 45%, respectively. Moreover, the result in experiment [6] was Active. In addition, the result in [7] was inactive.

For the molecule `O=C(NCCCl)Nc1ccc(OC2CCCCCCC2)cc1`, the results for the GI50 in experiment [8], in experiment [9] and in experiment [10] were 18 µM, 26 µM and 14 µM, respectively. Besides, the results for the Activity in experiment [1], in experiment [2] and in [3] were 70%, 14% and 16%, respectively. The result in experiment [4] was inactive. The outcome in experiment [7] was Active.

For the molecule `O=C(NCCCl)Nc1ccc2c(c1)CCC2`, the Activity in experiment [1] amounted to 31%; in experiment [2] it was 29%; in experiment [3], 40%. The outcome in [6] was Active.

Regarding `CC(C)(C)c1ccc(NC(=O)NCCCl)cc1`, the result in experiment [6] was Active. In experiment [7], the outcome was inactive.

On to `CC(=O)O[C@H]1C(=O)[C@@]2(C)[C@H]([C@H](OC(=O)c3ccccc3)[C@]3(O)C[C@H](OC(=O)[C@H](O)[C@@H](NC(=O)c4ccccc4)c4ccccc4)C(C)=C1C3(C)C)[C@]1(OC(C)=O)CO[C@@H]1C[C@@H]2O` [PACLITAXEL], for which the Activity in [1] is given as 9%; in [2] it was 11%; in experiment [3], 80%. In addition, the outcome in [4], in experiment [12] and in experiment [13] was inactive.

Regarding `CCCCCCc1ccc(NC(=O)NCCCl)cc1`, the 50% growth inhibitory concentration (GI50) stood at 6.5 µM in experiment [8], 3.8 µM in [9] and 2.9 µM in [10]. For the same molecule, the figures for the Activity in [1], in experiment [2] and in experiment [3] were 16%, 41% and 43%, respectively. Further, the result in experiment [6] was Active. Also, the result in experiment [7] was inactive.

With `CC1(c2ccc(NC(=O)NCCCl)cc2)CCCCC1`, the GI50 in experiment [8] is 18 µM; in [9] it was 16 µM; in [10], 7.8 µM. The Activity in experiment [1] was 60%; in [2] it was 9%; in [3], 31%. Further, the outcome in [4] was inactive. The outcome in experiment [7] was Active.

Take `O=C(NCCCl)Nc1ccc2c(c1)Cc1ccccc1-2`: the Activity was 11% in experiment [1], 57% in [2] and 32% in [3]. In addition, in experiment [6], the outcome was Active. Besides, the result in experiment [7] was inactive.

With `CCNC(=O)Nc1ccc(C2CCCCC2)cc1`, the outcome in experiment [8], in experiment [9], in [10], in experiment [4] and in experiment [7] was inactive. For the same molecule, the Activity in experiment [1] was 55%; in experiment [2] it was 23%; in experiment [3] it was 22%.
